Measurements as given in ChEMBL document CHEMBL4257512, “Synthesis and antiplasmodial activity of purine-based C-nucleoside analogues” (Medchemcomm, 2018).

Tests used:
Plasmodium falciparum [1] = assay: Growth inhibition of Plasmodium falciparum D6 infected in human erythrocytes assessed as reduction in [3H]-isoleucine incorporation pretreated for 24 hrs followed by [3H]-isoleucine addition and measured after 18 hrs by liquid scintillation counting method; assay type: functional, organism-based
Plasmodium falciparum [2] = assay: Growth inhibition of Plasmodium falciparum ITG2 infected in human erythrocytes assessed as reduction in [3H]-isoleucine incorporation pretreated for 24 hrs followed by [3H]-isoleucine addition and measured after 18 hrs by liquid scintillation counting method; assay type: functional, organism-based
Plasmodium falciparum [3] = assay: Antiplasmodial activity against chloroquine-sensitive Plasmodium falciparum 3D7 asynchronous cultures infected in human erythrocytes measured after 72 hrs by SYBR Green1 dye based fluorescence assay; assay type: functional, organism-based; settings: 3D7, 72 h
In short: (§1)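 Parasites kept in human erythrocytes at 5% hematocrit in RPMI-1640 (HEPES) with 0.5% AlbuMaxII, 0.2% glucose, 0.2% bicarbonate, 15 µM hypoxanthine, 37 °C, CO₂. Two-fold serial dilutions spanning 5 µM to 78 nM were applied to asynchronous cultures at 0.8-1% parasitaemia, 1% haematocrit, for 72 h. SYBR Green I lysis buffer was added for 2 h, with fluorescence read at Ex 485/Em 535 nm. IC50 was derived from DNA signal against drug-free controls.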

Plasmodium falciparum [4] = assay: Antiplasmodial activity against chloroquine-resistant Plasmodium falciparum K1 asynchronous cultures infected in human erythrocytes measured after 72 hrs by SYBR Green1 dye based fluorescence assay; assay type: functional, organism-based; settings: K1, 72 h; in short: as §1
[5] = Resistance index, ratio of IC50 for chloroquine-resistant Plasmodium falciparum K1 asynchronous cultures infected in human erythrocytes to IC50 for chloroquine-sensitive Plasmodium falciparum 3D7 asynchronous cultures infected in human erythrocytes; assay type: functional
[6] = Selectivity index, ratio of CC50 for African green monkey Vero cells to IC50 for chloroquine-resistant Plasmodium falciparum K1 asynchronous cultures infected in human erythrocytes; assay type: toxicity, cell-based; settings: read-out: Ratio CC50/IC50
[7] = Cytotoxicity against African green monkey Vero cells after 3 days by resazurin dye based fluorescence assay; assay type: cell-based; settings: chlorocebus sabaeus
In short: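 VERO kidney cells kept in MEM with 15% FBS, 5% CO₂, 37 °C. Cells exposed to serial compound dilutions for three days. Then 10% resazurin added as viability marker. Fluorescence read at Ex 530 ± 25 nm / Em 590 ± 25 nm. Median cytotoxic concentration (CC₅₀) calculated from readings.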

[8] = Selectivity index, ratio of CC50 for African green monkey Vero cells to IC50 for chloroquine-sensitive Plasmodium falciparum 3D7 asynchronous cultures infected in human erythrocytes; assay type: toxicity, cell-based; settings: read-out: Ratio CC50/IC50

Row | SMILES | IC50 (Plasmodium falciparum [1]) [µM] | IC50 (Plasmodium falciparum [2]) [µM] | IC50 (Plasmodium falciparum [3]) [µM] | IC50 (Plasmodium falciparum [4]) [µM] | Ratio IC50 [5] | selectivity ratio [6] | CC50 at 72 h [7] [µM] | selectivity ratio [8]
1 | CN(C/C=C/CN)C[C@H]1O[C@@H](n2cnc3c(N)ncnc32)[C@H](O)[C@@H]1O | 2 to 3 | 2 to 3 |  |  |  |  |  | 
2 | COC(=O)C[C@@H]([C@H]1O[C@@H]2OC(C)(C)O[C@@H]2[C@H]1OCc1ccccc1)n1cnc2c(N)ncnc21 |  |  | 4.44 | 4.79 | 1.07 | 14.3 | 68.4 | 15.4
3 | CCOC(=O)C[C@@H]([C@H]1O[C@@H]2OC(C)(C)O[C@@H]2[C@H]1Oc1ccccc1[N+](=O)[O-])n1cnc2c(N)ncnc21 |  |  | 3.56 | 4.93 | 1.38 | 19.5 | 96.3 | 27.1
4 | CC(=O)c1ccc(-n2cnc3c(N)ncnc32)cc1 |  |  | > 5 |  |  |  |  | 
5 | CC1(C)O[C@H]2O[C@H]([C@H](CCO)n3cnc4c(N)ncnc43)[C@H](Oc3ccccc3[N+](=O)[O-])[C@H]2O1 |  |  | 3.62 | 4.7 | 1.11 | 33.3 | 148 | 37.1
6 | CC1(C)O[C@H]2O[C@H]([C@H](CC(=O)O)n3cnc4c(N)ncnc43)[C@H](Oc3ccccc3N)[C@H]2O1 |  |  | 4.82 | 3.72 |  | 18 | 67.1 | 13.9
7 | CCOC(=O)CCn1cnc2c(N)ncnc21 |  |  | > 5 |  |  |  |  | 
8 | CC1(C)O[C@H]2O[C@H]([C@@H](CCO)n3cnc4c(NCc5ccccc5)ncnc43)[C@H](OCc3ccccc3)[C@H]2O1 |  |  | 4.11 | 4.99 | 1.21 | 15 | 74.9 | 18.2
9 | CCOC(=O)C[C@@H]([C@H]1O[C@@H]2OC(C)(C)O[C@@H]2[C@H]1OCc1ccccc1)n1cnc2c(NCc3ccccc3)ncnc21 |  |  | 1.61 | 1.14 | 0.7 | 50.4 | 57.5 | 35.7
10 | CC1(C)O[C@H]2O[C@H]([C@H](CCO)n3cnc4c(NCc5ccccc5)ncnc43)[C@H](OCc3ccccc3)[C@H]2O1 |  |  | 3.99 | 4.44 | 0.75 | 25.8 | 61.2 | 19.6
11 | CCCCCCCCCCCCNc1ncnc2c1ncn2[C@@H](CC(=O)OCC)[C@H]1O[C@@H]2OC(C)(C)O[C@@H]2[C@H]1OCc1ccccc1 |  |  | 0.88 | 1.13 | 1.28 | 72.1 | 81.5 | 92.6
12 | CC1(C)O[C@H]2O[C@H]([C@H](CCO)n3cnc4c(N)ncnc43)[C@H](OCc3ccccc3)[C@H]2O1 |  |  | 4.31 | 4.99 | 1.15 | 19.5 | 97.1 | 22.5
13 | CCOC(=O)C[C@H]([C@H]1O[C@@H]2OC(C)(C)O[C@@H]2[C@H]1OCc1ccccc1)n1cnc2c(NCc3ccccc3)ncnc21 |  |  | 3.6 | 2.27 | 0.63 | 23.5 | 53.3 | 14.8
14 | CCOC(=O)C[C@@H]([C@H]1O[C@@H]2OC(C)(C)O[C@@H]2[C@H]1Oc1ccccc1N)n1cnc2c(N)ncnc21 |  |  | 4.47 | > 5 | >1.11 | < 17.9 | 89.7 | 20.1
15 | CC(O)c1ccc(-n2cnc3c(N)ncnc32)cc1 (stereo not given) |  |  | > 5 |  |  |  |  | 
16 | CC1(C)O[C@H]2O[C@H]([C@H](CCO)n3cnc4c(N)ncnc43)[C@@H](OCc3ccccc3)[C@H]2O1 |  |  | 4.52 | 4.09 | 1.29 | 31.5 | 148 | 40.9
17 | COC(=O)C[C@H]([C@H]1O[C@@H]2OC(C)(C)O[C@@H]2[C@H]1OCc1ccccc1)n1cnc2c(N)ncnc21 |  |  | 4.12 | 4.09 | 0.99 | 21.1 | 86.3 | 20.9
18 | CC1(C)O[C@H]2O[C@H]([C@@H](CCO)n3cnc4c(N)ncnc43)[C@H](Oc3ccccc3[N+](=O)[O-])[C@H]2O1 |  |  | 3.13 | 2.37 | 0.9 | 12.7 | 51.8 | 11.5
19 | CCOC(=O)C[C@H]([C@H]1O[C@@H]2OC(C)(C)O[C@@H]2[C@H]1Oc1ccccc1[N+](=O)[O-])n1cnc2c(N)ncnc21 |  |  | 4.24 | 4.25 | 1 | 28 | 119 | 28.1
20 | CCCCCCCCCCCCNc1ncnc2c1ncn2[C@H](CC(=O)OCC)[C@H]1O[C@@H]2OC(C)(C)O[C@@H]2[C@H]1OCc1ccccc1 |  |  | 1.01 | 2.57 | 2.54 | 17.5 | 45 | 44.5
